Results published in publication PMC3159713 (Bioorganic & medicinal chemistry letters, 2011).

Legend:
[1] = target: Norwalk virus 3C protease (Norovirus, UniProt Q83883); test: Recombinant NV protease fluorogenic; format: biochemical; details: for IC50 column: designated inactive (percent inhibition < 25): incubated with the enzyme for 30 minutes at an [I]/[S] ratio of 25
murine norovirus (MNV) = test: Murine norovirus replication in RAW267.4 cells; format: cell-based, murine norovirus-1 (MNV-1); details: MNV-1 at MOI of 2, TCID50 assay
HG23 cells = test: Cell cytotoxicity assay kit in HG23 cells; format: cell-based; details: 48 hr of treatment
[2] = system: Norwalk norovirus (NV replicon-harboring HG23 cells); test: Cell-based NV replicon system; parameters: species or system Norwalk virus; details: NV genome levels at 24 hr post-treatment
Method in brief: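 Norwalk virus replicon-harbouring HG23 cells, 1 day old and 80-90% confluent, were treated with the test compound from 0 (mock-DMSO) to 320 μM. NV genome was measured by qRT-PCR. ED50 was determined from NV genome levels at 24 hr post-treatment.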

Sequence of Norwalk virus 3C protease (Q83883 1101-1281): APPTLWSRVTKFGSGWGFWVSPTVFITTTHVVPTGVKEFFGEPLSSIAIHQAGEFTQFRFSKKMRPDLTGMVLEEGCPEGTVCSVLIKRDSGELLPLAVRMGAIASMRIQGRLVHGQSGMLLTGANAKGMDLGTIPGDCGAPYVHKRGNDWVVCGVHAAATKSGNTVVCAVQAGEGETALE

Compound | IC50 column: designated inactive (percent inhibition < 25) [1] | ED50, replication of murine norovirus (MNV) (murine norovirus (MNV)) | Inhibition of Norwalk virus 3C protease (in words) [1] | TD50 (median toxic dose) (HG23 cells) | ED50 (effective dose that inhibits 50% of norovirus replication) [2]
O=C[C@H](CC1CCNC1=O)NC(=O)[C@H](Cc1ccccc1)NC(=O)N1CCOCC1 (some centres unmarked) [Compound 2] | Inactive ^a | – | – | – | –
CC(C)C[C@H](NC(=O)OCc1ccccc1)C(=O)N[C@H](CO)CC1CCNC1=O (some centres unmarked) [Compound 3] | Inactive ^a | – | – | – | –
CC(C)C[C@H](NC(=O)OCc1ccccc1)C(=O)N[C@H](C=O)CC1CCNC1=O (some centres unmarked) [Compound 4] | – | 5.5 µM | dose-dependent inhibition | > 320 µM | 2.1 µM
CC(C)C[C@H](NC(=O)CNC(=O)OCc1ccccc1)C(=O)N[C@H](C=O)CC1CCNC1=O (some centres unmarked) [Compound 5] | – | 20.3 µM | – | > 320 µM | 7.8 µM
CC(C)C[C@H](NC(=O)CNC(=O)OCc1ccccc1)C(=O)N[C@H](CO)CC1CCNC1=O (some centres unmarked) [Compound 6] | Inactive ^a | – | – | – | –
CCCC[C@H](NC(=O)CNC(=O)OCc1ccccc1)C(=O)N[C@H](C=O)CC1CCNC1=O (some centres unmarked) [Compound 7] | – | – | sub-micromolar inhibitor | – | –
CCCC[C@H](NC(=O)CNC(=O)OCc1ccccc1)C(=O)N[C@H](CO)CC1CCNC1=O (some centres unmarked) [Compound 8] | Inactive ^a | – | – | – | –
CC(C)C[C@H](NC(=O)OCc1ccccc1)C(=O)N[C@@H](CC1CCNC1=O)C(=O)C(=O)NC(C)C (some centres unmarked) [Compound 10] | Inactive ^a | – | devoid of inhibitory activity | – | –
